This is an account of results in PubChem BioAssay.

Assay [1] can be described thus: SK-BR-3 cell growth inhibitors, pilot screen, 24 h, human (AID 572;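 active = viability at or below 10% of carrier control in both of two separate runs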;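 also: compound exposure lasted between 18 and 24 h rather than exactly 24 h; 100% = carrier-treated control wells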). As to conditions: SK-BR-3 viability, CellTiter-Glo luminescence, at 10 µM, stronger effect = lower value. On the technique in general: In ATP-based viability assays light output follows the ATP content of the culture.
A short description of assay [2]: HUVEC growth inhibition – cell-based, human, primary screen (AID 575).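 Also: 100% = median of untreated cell wells with 0.1% DMSO on each plate.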 As to conditions: HUVEC proliferation, CellTiter-Glo luminescence, 72 h; at 10 µM; stronger effect = lower value. An outline of the steps:
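system = HUVEC primary cells | amount = 1250 cells/well | buffer or medium = supplemented EBM, 2% fetal bovine serum | dosing = single-point 10 µM, DMSO 0.1% final | times = 72 h compound incubation | detection = CTG luminescence | read-out = % viability relative to median vehicle-well signal on each plate | control set = vehicle and MePR control wells | format = collagen-coated 384-well format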

Assay [3] in a line: growth inhibitors of H69AR lung tumor, primary screen, human, duplicate replicates (AID 580;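 active = viability at or under a set limit in both replicates, limit being median viability minus 3 SD, cut at about 48% in these data, passing the limit was not always enough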;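 also: 100% = mean luminescence of untreated wells and 0% = no signal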). As to conditions: H69AR lung tumor cells viability, ATP luminescence, 72 h; at 10 µM; stronger effect = lower value.
Assay [4] is described as follows: reversal of MRP1-mediated doxorubicin resistance, pilot screen, H69AR cells, doxorubicin co-treatment (AID 601;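 active = viability loss from added drug above about 55%, and viability with drug at most 40%, in both replicates, limit read from the data, passing the limit was not always enough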). The following applies: CellTiter-Glo, 72 h, at 10 µM; for differential viability (reversal): stronger effect = higher value.
Assay [5] can be described thus: 384-well plate pilot, post-Golgi transport modulator project, inhibition of yeast transport mutant growth (AID 636; in the data active = inhibition above about 31%). The following applies: absorbance 615 nm, about 18 h, stronger effect = higher value.
A short description of assay [6]: growth suppression of yeast trafficking mutant, preliminary HTS, modulators of trafficking downstream of Golgi apparatus project, 1536-format plate, OD 615 nm (AID 637; in the data active = inhibition above about 30%). The following applies: yeast transport mutant growth, absorbance 615 nm, 18 h; stronger effect = higher value.
Where [7] appears, read: H69AR cells + 2 uM doxorubicin, measured here: viability with 2 uM doxorubicin, stronger effect = lower value.
Where [8] appears, read: H69AR cells, compound alone cytotoxicity.

Calls of active or inactive are those of the source.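 The calls were made as follows, unless noted: active = viability at or below 30% in both replicate assays; inconclusive = viability at or below 30% in just one of the two assays; inactive = the rest.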

For orientation: viability means a read-out of living cells in per cent, often relative to untreated cells. The inhibition is the relative decrease from the control value, in per cent. On to `C[C@]12CCC(=O)C=C1CC[C@@H]1[C@@H]2[C@@H](O)C[C@@]2(C)[C@H]1CC[C@]2(O)C(=O)CO`, for which the viability is 103% (inactive) in assay [1]; 96.2% (inactive) in assay [2]; 105% (inactive) in assay [3]; 98.9% in assay [4] (setting [7]); 105% in assay [4] (setting [8]). In addition, in assay [4] (H69AR cells + 2 uM doxorubicin), the differential viability (reversal) was 5.76% (inactive). The inhibition in assay [5] was -1.43% (inactive); in assay [6], -3.83% (inactive).
For the compound `Nc1ncnc2nc(Sc3ccc(Cl)cc3)[nH]c12`, the viability in assay [1] is 99% (inactive); in assay [2], 96.1% (inactive); in assay [3], 98.6% (inactive); in assay [4] (setting [7]) it was 91.1%; in assay [4] (setting [8]), 98.6%. The differential viability (reversal) in assay [4] (H69AR cells + 2 uM doxorubicin) is 7.52% (inactive). The inhibition in assay [5] is 0.52% (inactive); in assay [6] it was 4.59% (inactive).
As for `O=C(CCCSc1nc2ccccc2s1)NC1=NCCS1`, the viability in assay [1] was 86% (inactive); in assay [2] it was 102% (inactive); in assay [3] it was 93.7% (inactive); in assay [4] (setting [7]) it was 97.8%; in assay [4] (setting [8]), 93.7%. In addition, the differential viability (reversal) in assay [4] (H69AR cells + 2 uM doxorubicin) is -4.02% (inactive). Moreover, the inhibition in assay [5] is -7.53% (inactive); in assay [6], 1.82% (inactive).
For `N[C@@H](Cc1ccc(O)c(I)c1)C(=O)O`, the viability was 87% (inactive) in assay [1]; 87.5% (inactive) in assay [2]; 105% (inactive) in assay [3]; 89.3% in assay [4] (setting [7]); 105% in assay [4] (setting [8]). Moreover, the differential viability (reversal) in assay [4] (H69AR cells + 2 uM doxorubicin) was 15.7% (inactive). The inhibition was -4.81% (inactive) in assay [5] and -1.33% (inactive) in assay [6].
With `Cc1cc(C(=O)Nc2ccc(S(=O)(=O)Nc3onc(C)c3C)cc2)cs1`, the viability in assay [1] was 101% (inactive); in assay [2], 101% (inactive); in assay [3], 99.4% (inactive); in assay [4] (setting [7]), 96.4%; in assay [4] (setting [8]) it was 99.4%. In addition, in assay [4] (H69AR cells + 2 uM doxorubicin), the differential viability (reversal) is 2.97% (inactive). The inhibition in assay [5] is -3.38% (inactive); in assay [6], 0% (inactive).
On to `CS(=O)(=O)N(CC(=O)Nc1ccc2c(c1)OCO2)Cc1ccc(Cl)cc1`, for which the viability in assay [1] was 70% (inactive); in assay [2] it was 88.5% (inactive); in assay [3] it was 95% (inactive); in assay [4] (setting [7]), 103%; in assay [4] (setting [8]), 95%. Moreover, the differential viability (reversal) in assay [4] (H69AR cells + 2 uM doxorubicin) was -7.89% (inactive). Moreover, the inhibition is -6.58% (inactive) in assay [5] and 2.73% (inactive) in assay [6].
Consider `CC1=NS(=O)(=O)c2cc(Cl)ccc2N1`, for which the viability is 119% (inactive) in assay [1]; 89.4% (inactive) in assay [2]; 94.4% (inactive) in assay [3]; 87.1% in assay [4] (setting [7]); 94.4% in assay [4] (setting [8]). For the same compound, the differential viability (reversal) in assay [4] (H69AR cells + 2 uM doxorubicin) is 7.28% (inactive). Moreover, the results for the inhibition in assay [5] and in assay [6] were -1.17% (inactive) and 4.67% (inactive), respectively.
Turning to `CCN(CC)C(=O)c1ccc(O)c(OC)c1`, the viability was 100% (inactive) in assay [1]; 90.7% (inactive) in assay [2]; 101% (inactive) in assay [3]; 101% in assay [4] (setting [7]); 101% in assay [4] (setting [8]). Moreover, in assay [4] (H69AR cells + 2 uM doxorubicin), the differential viability (reversal) is 0.23% (inactive). Also, the inhibition in assay [5] was -4.94% (inactive); in assay [6] it was -5% (inactive).
Take `COCC(=O)N(C)c1nnc(-c2ccccn2)s1`: the viability in assay [1] is 83% (inactive); in assay [2], 111% (inactive); in assay [3] it was 105% (inactive); in assay [4] (setting [7]), 91.3%; in assay [4] (setting [8]), 105%. Besides, the differential viability (reversal) in assay [4] (H69AR cells + 2 uM doxorubicin) is 13.6% (inactive). Besides, the figures for the inhibition in assay [5] and in assay [6] were -2.57% (inactive) and -1.09% (inactive), respectively.
Regarding `CCOC(=O)c1cnc(-n2nc(C)cc2C)nc1N1CC(C)OC(C)C1` (centres undefined), the viability in assay [1] was 127% (inactive); in assay [2] it was 105% (inactive); in assay [3] it was 86.1% (inactive); in assay [4] (setting [7]), 76.4%; in assay [4] (setting [8]), 86.1%. In assay [4] (H69AR cells + 2 uM doxorubicin), the differential viability (reversal) was 9.65% (inactive). The inhibition is -3.47% (inactive) in assay [5] and 0.73% (inactive) in assay [6].
In the case of `COc1ccccc1CC(=O)NCC1CCCO1` (centres undefined), the viability in assay [1] was 110% (inactive); in assay [2] it was 113% (inactive); in assay [3], 99% (inactive); in assay [4] (setting [7]), 90.7%; in assay [4] (setting [8]) it was 99%. The differential viability (reversal) in assay [4] (H69AR cells + 2 uM doxorubicin) is 8.34% (inactive). The values for the inhibition in assay [5] and in assay [6] were -8.13% (inactive) and -4.55% (inactive), respectively.
As for `CCOc1ccccc1OCCCCN1CCCC1`, the viability is 87% (inactive) in assay [1]; 109% (inactive) in assay [2]; 91.5% (inactive) in assay [3]; 89.4% in assay [4] (setting [7]); 91.5% in assay [4] (setting [8]). The differential viability (reversal) in assay [4] (H69AR cells + 2 uM doxorubicin) was 2.1% (inactive). The inhibition in assay [5] is -2.21% (inactive); in assay [6], -1.97% (inactive).
Consider `CC(C)CCNC(=O)C(C)N(Cc1ccc(F)cc1)C(=O)c1ccc(CN2CCCCC2)o1` (centres undefined), for which the viability is 72% (inactive) in assay [1]; 108% (inactive) in assay [2]; 95.4% (inactive) in assay [3]; 95.5% in assay [4] (setting [7]); 95.4% in assay [4] (setting [8]). Also, in assay [4] (H69AR cells + 2 uM doxorubicin), the differential viability (reversal) is -0.095% (inactive). In addition, the inhibition in assay [5] is -5.95% (inactive); in assay [6], -2.91% (inactive).
On to `O=S(=O)(NCC1CCCO1)c1ccc2c(c1)OCCO2` (centres undefined), for which the viability in assay [1] was 128% (inactive); in assay [2] it was 98% (inactive); in assay [3], 97.6% (inactive); in assay [4] (setting [7]), 96.8%; in assay [4] (setting [8]) it was 97.6%. Moreover, the differential viability (reversal) in assay [4] (H69AR cells + 2 uM doxorubicin) was 0.805% (inactive). Further, the inhibition in assay [5] is 0.41% (inactive); in assay [6], -5.48% (inactive).
Regarding `Cc1ccc(OCC(O)Cn2c(NCCc3ccccc3)nc3c2c(=O)[nH]c(=O)n3C)cc1` (centres undefined), the viability in assay [1] is 60% (inactive); in assay [2] it was 88.8% (inactive); in assay [3], 93.9% (inactive); in assay [4] (setting [7]), 99%; in assay [4] (setting [8]), 93.9%. In assay [4] (H69AR cells + 2 uM doxorubicin), the differential viability (reversal) is -5.09% (inactive). The inhibition is -3.97% (inactive) in assay [5] and -1.27% (inactive) in assay [6].
With `C=CCN1C(=O)CS/C1=N/c1nccs1`, the viability in assay [1] is 65% (inactive); in assay [2], 96.5% (inactive); in assay [3] it was 98.4% (inactive); in assay [4] (setting [7]) it was 97%; in assay [4] (setting [8]), 98.4%. Moreover, the differential viability (reversal) in assay [4] (H69AR cells + 2 uM doxorubicin) was 1.4% (inactive). Also, the inhibition is -8.9% (inactive) in assay [5] and -1.13% (inactive) in assay [6].
Regarding `Cc1oncc1C(=O)Nc1ccc(C(F)(F)F)cc1`, the viability was 87% (inactive) in assay [1]; 69.8% (inactive) in assay [2]; 97.2% (inactive) in assay [3]; 87.8% in assay [4] (setting [7]); 97.2% in assay [4] (setting [8]). The differential viability (reversal) in assay [4] (H69AR cells + 2 uM doxorubicin) was 9.38% (inactive). For the same compound, the inhibition in assay [5] was -1.69% (inactive); in assay [6], -0.83% (inactive).
As to `O=S1(=O)C=C(Oc2ccc(F)cc2)c2ccccc21`, the viability was 100% (inactive) in assay [1]; 101% (inactive) in assay [2]; 92.5% (inactive) in assay [3]; 88.5% in assay [4] (setting [7]); 92.5% in assay [4] (setting [8]). Besides, the differential viability (reversal) in assay [4] (H69AR cells + 2 uM doxorubicin) was 4.02% (inactive). Moreover, the inhibition in assay [5] is -7.03% (inactive); in assay [6] it was 1.27% (inactive).
